# Measured values published in ChEMBL document CHEMBL2157922, “Synthesis and antifungal activity of diverse C-2 pyridinyl and pyridinylvinyl substituted quinolines” (2012).
# Key:
# [1] = tested on: Candida parapsilosis; assay: Antifungal activity against Candida parapsilosis CCC 124 after 48 hrs by broth microdilution technique; assay type: functional; conditions: Lodderomyces parapsilosis, CCC 124, 48 h
# [2] = tested on: Cryptococcus neoformans; assay: Antifungal activity against Cryptococcus neoformans IM 972724 after 48 hrs by broth microdilution technique; assay type: functional; conditions: IM 972724, 48 h
# Outline: (§1)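 C. neoformans was tested by 96-well RPMI-1640 microdilution, with DMSO-matched growth and sterility control wells. Plates were incubated 48 h at 30 °C in a moist, dark chamber and read at OD405. % inhibition = 100 − (CTW − SCW)/(GCW − SCW), in duplicate. For the clinical isolates, MIC80 and MIC50 are the lowest concentrations giving 80% and 50% inhibition.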
# [3] = tested on: Candida albicans; assay: Antifungal activity against Candida albicans CCC 129 after 48 hrs by broth microdilution technique; assay type: functional; conditions: CCC 129, 48 h
# [4] = tested on: Cryptococcus neoformans; assay: Antifungal activity against Cryptococcus neoformans ATCC 32264 at 31.2 ug/ml after 48 hrs; assay type: functional; conditions: ATCC 32264, 48 h; outline: as §1
# [5] = tested on: Aspergillus fumigatus; assay: Antifungal activity against Aspergillus fumigatus ATCC 26934 after 48 hrs by broth microdilution technique; assay type: functional; conditions: ATCC 26934, 48 h
# Outline: (§2)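 Moulds and dermatophytes were run by CLSI broth microdilution in MOPS-buffered RPMI-1640 at pH 7.0. Aspergillus was incubated at 30 °C and dermatophytes at 28–30 °C, in a moist, dark chamber. MIC100, the lowest concentration with no visible growth, was read visually at a time set by growth of the control fungus.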
# [6] = tested on: Candida albicans; assay: Antifungal activity against Candida albicans CCC 125 after 48 hrs by broth microdilution technique; assay type: functional; conditions: CCC 125, 48 h
# [7] = tested on: Aspergillus flavus; assay: Antifungal activity against Aspergillus flavus ATCC 9170 after 48 hrs by broth microdilution technique; assay type: functional; conditions: ATCC 9170, 48 h; outline: as §2
# [8] = tested on: Candida albicans; assay: Antifungal activity against Candida albicans CCC 126 after 48 hrs by broth microdilution technique; assay type: functional; conditions: CCC 126, 48 h
# [9] = tested on: Candida tropicalis; assay: Antifungal activity against Candida tropicalis CCC 131 after 48 hrs by broth microdilution technique; assay type: functional; conditions: CCC 131, 48 h
# [10] = tested on: Candida albicans; assay: Antifungal activity against Candida albicans CCC 130 after 48 hrs by broth microdilution technique; assay type: functional; conditions: CCC 130, 48 h
# [11] = tested on: Trichophyton rubrum; assay: Antifungal activity against Trichophyton rubrum CCC 113 after 48 hrs by broth microdilution technique; assay type: functional; conditions: CCC 113, 48 h
# [12] = tested on: Cryptococcus neoformans; assay: Antifungal activity against Cryptococcus neoformans IM 042074 after 48 hrs by broth microdilution technique; assay type: functional; conditions: IM 042074, 48 h; outline: as §1
# [13] = tested on: Candida albicans; assay: Antifungal activity against Candida albicans CCC 127 after 48 hrs by broth microdilution technique; assay type: functional; conditions: CCC 127, 48 h
# [14] = tested on: Cryptococcus neoformans; assay: Antifungal activity against Cryptococcus neoformans IM 983040 after 48 hrs by broth microdilution technique; assay type: functional; conditions: IM 983040, 48 h; outline: as §1
# [15] = tested on: Cryptococcus neoformans; assay: Antifungal activity against Cryptococcus neoformans ATCC 32264 at 15.6 ug/ml after 48 hrs; assay type: functional; conditions: ATCC 32264, 48 h; outline: as §1
# [16] = tested on: Cryptococcus neoformans; assay: Antifungal activity against Cryptococcus neoformans IM 983036 after 48 hrs by broth microdilution technique; assay type: functional; conditions: IM 983036, 48 h; outline: as §1
# [17] = tested on: Aspergillus niger; assay: Antifungal activity against Aspergillus niger ATCC 9029 after 48 hrs by broth microdilution technique; assay type: functional; conditions: ATCC 9029, 48 h; outline: as §2
# [18] = tested on: Nakaseomyces glabratus; assay: Antifungal activity against Candida glabrata CCC 115 after 48 hrs by broth microdilution technique; assay type: functional; conditions: CCC 115, 48 h
# [19] = tested on: Candida albicans; assay: Antifungal activity against Candida albicans ATCC 10231 after 48 hrs by broth microdilution technique; assay type: functional; conditions: ATCC 10231, 48 h
# Outline: (§3)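 Yeasts were tested by CLSI broth microdilution in RPMI-1640 buffered to pH 7.0 with MOPS, with compound from 250 down to 0.98 in DMSO stocks. Trays were held at 30 °C in a moist, dark chamber. MIC100, the lowest concentration giving total visual inhibition against the growth control, was read by eye at 48 h.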
# [20] = tested on: Cryptococcus neoformans; assay: Antifungal activity against Cryptococcus neoformans ATCC 32264 after 48 hrs by broth microdilution technique; assay type: functional; conditions: ATCC 32264, 48 h; outline: as §3
# [21] = tested on: Saccharomyces cerevisiae; assay: Antifungal activity against Saccharomyces cerevisiae ATCC 9763 after 48 hrs by broth microdilution technique; assay type: functional; conditions: ATCC 9763, 48 h; outline: as §3
# [22] = tested on: Nannizzia gypsea; assay: Antifungal activity against Microsporum gypseum CCC 115 after 48 hrs by broth microdilution technique; assay type: functional; conditions: CCC 115, 48 h; outline: as §2
# [23] = tested on: Candida albicans; assay: Antifungal activity against Candida albicans ATCC 10231 at 31.2 ug/ml after 24 hrs; assay type: functional; conditions: ATCC 10231, 24 h
# Outline: (§4)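 C. albicans was grown in 96-well RPMI-1640 broth microdilution with compound wells diluted from DMSO stocks. Growth wells with matched DMSO and sterility wells were included. After 24 h at 30 °C in a moist, dark chamber, OD405 was read. % inhibition = 100 − (CTW − SCW)/(GCW − SCW) OD, done in duplicate.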
# [24] = tested on: Pichia kudriavzevii; assay: Antifungal activity against Candida krusei CCC 117 after 48 hrs by broth microdilution technique; assay type: functional; conditions: CCC 117, 48 h
# [25] = tested on: Cryptococcus neoformans; assay: Antifungal activity against Cryptococcus neoformans IM 972751 after 48 hrs by broth microdilution technique; assay type: functional; conditions: IM 972751, 48 h; outline: as §1
# [26] = tested on: Cryptococcus neoformans; assay: Antifungal activity against Cryptococcus neoformans IM 00319 after 48 hrs by broth microdilution technique; assay type: functional; conditions: IM 00319, 48 h; outline: as §1
# [27] = tested on: Candida albicans; assay: Antifungal activity against Candida albicans CCC 130 after 24 hrs by broth microdilution technique; conditions: CCC 130, 24 h
# [28] = tested on: Candida albicans; assay: Antifungal activity against Candida albicans CCC 128 after 48 hrs by broth microdilution technique; assay type: functional; conditions: CCC 128, 48 h
# [29] = tested on: Candida albicans; assay: Antifungal activity against Candida albicans ATCC 10231 at 15.6 ug/ml after 24 hrs; assay type: functional; conditions: ATCC 10231, 24 h; outline: as §4
# [30] = tested on: Trichophyton mentagrophytes; assay: Antifungal activity against Trichophyton mentagrophytes ATCC 9972 after 48 hrs by broth microdilution technique; assay type: functional; conditions: ATCC 9972, 48 h; outline: as §2
# [31] = tested on: Candida albicans; assay: Antifungal activity against Candida albicans ATCC 10231 at 7.8 ug/ml after 24 hrs; assay type: functional; conditions: ATCC 10231, 24 h; outline: as §4
smiles,measurement,setting,value
c1ccc2nc(-c3ccncc3)ccc2c1,MIC50,[1],15.6 µg/mL
same,MIC80,[1],31.2 µg/mL
same,MIC50,[2],31.2 µg/mL
same,MIC80,[2],31.2 µg/mL
same,MIC50,[3],7.8 µg/mL
same,MIC80,[3],15.6 µg/mL
same,inhibition at 31.2 µg/mL,[4],80%
same,MFC,[5],125 µg/mL
same,MIC,[5],62 µg/mL
same,MIC50,[6],15.6 µg/mL
same,MIC80,[6],15.6 µg/mL
same,MFC,[7],125 µg/mL
same,MIC,[7],62 µg/mL
same,MIC50,[8],15.6 µg/mL
same,MIC80,[8],31.2 µg/mL
same,MIC50,[9],15.6 µg/mL
same,MIC80,[9],31.2 µg/mL
same,MIC80,[10],31.2 µg/mL
same,MFC,[11],62 µg/mL
same,MIC,[11],62 µg/mL
same,MIC50,[12],15.6 µg/mL
same,MIC80,[12],31.2 µg/mL
same,MIC50,[13],7.8 µg/mL
same,MIC80,[13],15.6 µg/mL
same,MIC50,[14],15.6 µg/mL
same,MIC80,[14],31.2 µg/mL
same,inhibition at 15.6 µg/mL,[15],80%
same,MIC50,[16],7.8 µg/mL
same,MIC80,[16],31.2 µg/mL
same,MFC,[17],125 µg/mL
same,MIC,[17],62 µg/mL
same,MIC50,[18],15.6 µg/mL
same,MIC80,[18],15.6 µg/mL
same,MFC,[19],250 µg/mL
same,MIC,[19],62 µg/mL
same,MIC50,[19],7.8 µg/mL
same,MIC80,[19],15.6 µg/mL
same,MFC,[20],125 µg/mL
same,MIC,[20],62 µg/mL
same,MIC50,[20],15.6 µg/mL
same,MIC80,[20],15.6 µg/mL
same,MFC,[21],250 µg/mL
same,MIC,[21],62 µg/mL
same,MFC,[22],62 µg/mL
same,MIC,[22],62 µg/mL
same,inhibition at 31.2 µg/mL,[23],80%
same,MIC50,[24],31.2 µg/mL
same,MIC80,[24],62.5 µg/mL
same,MIC50,[25],7.8 µg/mL
same,MIC80,[25],31.2 µg/mL
same,MIC50,[26],31.2 µg/mL
same,MIC80,[26],31.2 µg/mL
same,MIC50,[27],15.6 µg/mL
same,MIC50,[28],7.8 µg/mL
same,MIC80,[28],15.6 µg/mL
same,inhibition at 15.6 µg/mL,[29],80%
same,MFC,[30],62 µg/mL
same,MIC,[30],62 µg/mL
same,inhibition at 7.8 µg/mL,[31],50%
